We go through one molecule from ChEMBL document CHEMBL4017500 (J Med Chem, 2017).

For data set [1], the target named is Macrophage metalloelastase (Homo sapiens) (UniProt P39900). Nature of the data set: Inhibition of human MMP12 (Phe99 to Leu271 residues) expressed in Escherichia coli at 10 uM using Mca-Pro-LeuGly-Leu-Dpa-Ala-Arg-NH2.AcOH as substrate preincubated for 30 mins followed by substrate addition measured after 20 mins by fluorescence assay relative to control. In outline: (§1)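 Human recombinant MMP-2 (1.16 U/well) or MMP-12 (0.007 U/well) in 50 mM HEPES, 10 mM CaCl2, 0.05% Brij-35, pH 7.5. Enzyme and inhibitor pre-incubated 30 min at 37 °C, then OmniMMP fluorogenic substrate (4 μM) added. Fluorescence rise followed 20 min at ex/em 320/400 nm. Activity relative to no-inhibitor wells, with 200 μM NSA as 0%. Run in triplicate.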

The target of data set [2] is Histone deacetylase 1 (Homo sapiens) (UniProt Q13547). The experiment in a line: Inhibition of full length human C-terminal FLAG/His-tagged HDAC1 expressed in baculovirus infected sf9 cells at 10 uM using HDAC substrate 3 preincubated for 5 mins followed by substrate addition measured after 30 mins by fluorescence assay. In outline: (§2)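 Inhibitor pre-incubated 5 min, then HDAC substrate 3 (20 μM) added, 30 min at 37 °C. Developer added for 15 min at room temperature; fluorescence read at ex/em 360/460 nm. Activity relative to no-inhibitor wells, with 200 μM SAHA as 0%. Run in triplicate.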

Data set [3] has as its target Macrophage metalloelastase (Homo sapiens) (UniProt P39900). The experiment in a line: Inhibition of human MMP12 (Phe99 to Leu271 residues) expressed in Escherichia coli at 50 to 100 uM using Mca-Pro-LeuGly-Leu-Dpa-Ala-Arg-NH2.AcOH as substrate preincubated for 30 mins followed by substrate addition measured after 20 mins by fluorescence assay relative to control. The method, boiled down:
as §1

Data set [4] deals with T1, Protein deacetylase HDAC6 (Homo sapiens) (UniProt Q9UBN7).
T1 sequence (whole entry): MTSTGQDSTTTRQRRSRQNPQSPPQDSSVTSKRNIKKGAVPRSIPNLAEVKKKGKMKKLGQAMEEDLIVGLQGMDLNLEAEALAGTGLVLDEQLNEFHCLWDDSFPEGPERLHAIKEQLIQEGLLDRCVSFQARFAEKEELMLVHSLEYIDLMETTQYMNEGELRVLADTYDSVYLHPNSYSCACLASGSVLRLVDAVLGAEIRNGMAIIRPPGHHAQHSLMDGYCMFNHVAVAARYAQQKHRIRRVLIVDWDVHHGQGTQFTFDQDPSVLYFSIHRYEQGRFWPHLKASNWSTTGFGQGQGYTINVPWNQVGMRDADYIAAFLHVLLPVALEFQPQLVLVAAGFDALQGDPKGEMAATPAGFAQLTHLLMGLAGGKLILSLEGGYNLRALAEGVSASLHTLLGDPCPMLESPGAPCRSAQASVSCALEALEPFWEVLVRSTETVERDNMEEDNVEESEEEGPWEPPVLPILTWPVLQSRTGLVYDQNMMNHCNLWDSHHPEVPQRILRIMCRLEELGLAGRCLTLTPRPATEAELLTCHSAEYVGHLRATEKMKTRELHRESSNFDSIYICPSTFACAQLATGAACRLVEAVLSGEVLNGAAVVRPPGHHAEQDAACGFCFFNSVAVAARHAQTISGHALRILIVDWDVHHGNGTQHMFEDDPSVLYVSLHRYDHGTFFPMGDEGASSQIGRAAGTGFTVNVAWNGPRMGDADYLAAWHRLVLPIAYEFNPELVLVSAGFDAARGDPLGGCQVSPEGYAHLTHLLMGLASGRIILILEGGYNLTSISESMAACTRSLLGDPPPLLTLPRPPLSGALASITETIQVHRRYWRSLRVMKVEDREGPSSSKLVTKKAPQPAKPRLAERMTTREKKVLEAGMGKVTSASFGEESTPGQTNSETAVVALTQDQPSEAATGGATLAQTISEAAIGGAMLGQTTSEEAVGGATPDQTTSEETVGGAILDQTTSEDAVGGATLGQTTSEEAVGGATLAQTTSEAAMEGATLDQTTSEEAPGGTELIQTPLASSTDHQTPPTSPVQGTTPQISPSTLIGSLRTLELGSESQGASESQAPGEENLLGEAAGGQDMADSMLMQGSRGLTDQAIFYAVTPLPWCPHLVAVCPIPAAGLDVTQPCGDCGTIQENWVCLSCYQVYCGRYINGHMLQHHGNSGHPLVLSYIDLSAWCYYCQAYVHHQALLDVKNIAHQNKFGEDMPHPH
The experiment in a line: Inhibition of full length human N-terminal GST-tagged HDAC6 expressed in baculovirus infected sf9 cells at 50 to 100 uM using HDAC substrate 3 preincubated for 5 mins followed by substrate addition measured after 30 mins by fluorescence assay. The method, boiled down:
as §2

Data set [5] deals with Metallo-beta-lactamase type 2 (Klebsiella pneumoniae) (UniProt C7C422). The experiment in a line: Inhibition of NDM1 in Klebsiella pneumoniae isolate Pd1.49 assessed as potentiation of imipenem-induced antibacterial activity by measuring imipenem MIC at 100 mg/L after 18 to 20 hrs by broth microdilution assay (reference value: 4 mg/L). On the technique in general: In broth dilution the organism is exposed to a series of concentrations in liquid medium.

Data set [6] has as its system Bacteria. Nature of the data set: Binding affinity to bacterial NDM-1 expressed in Escherichia coli BL21(DE3) assessed as Zn2+ stripping at 24 uM after 30 mins by equilibrium dialysis method relative to control. In outline: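 NDM-1 (8 μM final) in 50 mM HEPES pH 7.5 mixed with compound at 0–128 μM for 30 min. Then dialyzed 4 h against metal-free 50 mM HEPES pH 7.5. Residual Zn(II) measured by ICP-AES at 213.856 nm.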
(In equilibrium dialysis free small molecules cross a membrane that holds back macromolecules.)

The subject of data set [7] is Escherichia coli. Nature of the data set: Inhibition of NDM1 in Escherichia coli isolate Ch8.69 assessed as potentiation of imipenem-induced antibacterial activity by measuring imipenem MIC at 100 mg/L after 18 to 20 hrs by broth microdilution assay (reference value: 4 mg/L).
Data set [8] deals with Escherichia coli. Nature of the data set: Effect on growth of Escherichia coli isolate Ah8.74 at 100 mg/L after 18 to 20 hrs by broth microdilution assay. The method, boiled down: (§3)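 Mueller-Hinton broth microdilution per CLSI, triplicate. blaNDM-1 clinical isolates grown from OD600 0.1 to 0.224 (~1–2 × 10^8 CFU/mL), diluted 3 μL into 4997 μL MH, and 100 μL added to 100 μL of compound (100 mg/L) alone. Incubated 37 °C for 18–20 h, then scored for growth.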

The test system of data set [9] is Klebsiella pneumoniae. The experiment in a line: Effect on growth of Klebsiella pneumoniae isolate Pd1.49 at 100 mg/L after 18 to 20 hrs by broth microdilution assay. The method, boiled down:
as §3

For data set [10], the system named is Klebsiella pneumoniae. The experiment in a line: Effect on growth of Klebsiella pneumoniae isolate Pd1.50 at 100 mg/L after 18 to 20 hrs by broth microdilution assay. In outline:
as §3

Data set [11] concerns Klebsiella pneumoniae. The experiment in a line: Effect on growth of Klebsiella pneumoniae isolate Pd1.54 at 100 mg/L after 18 to 20 hrs by broth microdilution assay. In outline: as §3
Data set [12] has as its system Klebsiella pneumoniae. Nature of the data set: Effect on growth of Klebsiella pneumoniae isolate Cm1.63 at 100 mg/L after 18 to 20 hrs by broth microdilution assay. The method, boiled down:
as §3

Calls of active or inactive are those of the source. The calls are words filed in the database; no cut-off is given here.

Sequence of Macrophage metalloelastase (Homo sapiens) (P39900 106-470 limits assumed): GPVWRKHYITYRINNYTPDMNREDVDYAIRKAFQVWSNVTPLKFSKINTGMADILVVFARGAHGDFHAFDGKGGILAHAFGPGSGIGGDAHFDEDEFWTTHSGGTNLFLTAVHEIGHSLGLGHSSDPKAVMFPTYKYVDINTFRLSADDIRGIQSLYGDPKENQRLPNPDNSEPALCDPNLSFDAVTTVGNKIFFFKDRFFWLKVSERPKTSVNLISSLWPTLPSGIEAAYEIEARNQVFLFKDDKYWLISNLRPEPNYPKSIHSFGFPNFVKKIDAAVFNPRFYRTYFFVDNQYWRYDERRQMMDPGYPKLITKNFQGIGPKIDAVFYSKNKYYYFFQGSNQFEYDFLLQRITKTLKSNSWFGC
Sequence of Histone deacetylase 1 (Homo sapiens) (Q13547 whole entry): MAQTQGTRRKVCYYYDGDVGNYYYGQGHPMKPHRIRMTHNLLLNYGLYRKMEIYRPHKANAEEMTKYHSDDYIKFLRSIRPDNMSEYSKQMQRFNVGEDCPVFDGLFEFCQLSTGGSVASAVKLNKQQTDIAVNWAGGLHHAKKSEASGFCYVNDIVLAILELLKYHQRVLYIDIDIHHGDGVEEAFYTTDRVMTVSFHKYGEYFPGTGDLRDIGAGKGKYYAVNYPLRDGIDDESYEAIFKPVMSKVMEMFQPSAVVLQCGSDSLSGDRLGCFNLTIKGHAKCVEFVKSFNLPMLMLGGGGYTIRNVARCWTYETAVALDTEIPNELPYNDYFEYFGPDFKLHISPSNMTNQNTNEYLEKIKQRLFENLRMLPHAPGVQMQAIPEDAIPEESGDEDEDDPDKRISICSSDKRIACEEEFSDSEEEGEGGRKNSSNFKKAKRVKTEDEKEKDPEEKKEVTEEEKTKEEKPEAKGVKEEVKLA
Sequence of Metallo-beta-lactamase type 2 (Klebsiella pneumoniae) (C7C422 whole entry): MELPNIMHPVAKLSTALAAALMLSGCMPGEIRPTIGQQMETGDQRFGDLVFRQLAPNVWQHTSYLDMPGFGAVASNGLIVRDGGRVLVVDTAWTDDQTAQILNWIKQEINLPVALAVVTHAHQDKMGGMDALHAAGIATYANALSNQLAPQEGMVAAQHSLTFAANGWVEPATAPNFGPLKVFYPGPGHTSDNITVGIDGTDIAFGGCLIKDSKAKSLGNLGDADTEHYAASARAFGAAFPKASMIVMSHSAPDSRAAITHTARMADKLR

What is called inhibition is the relative decrease from the control value, in per cent. As to `Nc1cccc(-c2cc(C(=O)O)nc(C(=O)O)c2)c1`, the inhibition in data set [1] was 48%; in data set [3], under 50%; in data set [4], under 50%. Moreover, the inhibition entry in data set [2] is “inactive”. The MIC in [5] turned out to be 1 µg/mL; in data set [7], 0.5 µg/mL. Moreover, the Activity is 10 to 20% in [6]; “Non-Toxic” in data set [8]; “Non-Toxic” in data set [9]; “Non-Toxic” in data set [10]; “Non-Toxic” in [11]; “Non-Toxic” in data set [12].
